Reference: ChEMBL document CHEMBL4414552, “Homotrimerization Approach in the Design of Thrombospondin-1 Mimetic Peptides with Improved Potency in Triggering Regulated Cell Death of Cancer Cells” (J Med Chem, 2019)
The source made the active and inactive calls. The calls are words filed in the database; no cut-off is given here. Square brackets hold non-standard residues; d marks the D form. Peptide text beside a SMILES is read from it. NMeR = CN[C@@H](CCCNC(=N)N)C(=O)O; Nle = CCCC[C@H](N)C(=O)O

Key:
MEC1 [1] = test: Cytotoxicity against human MEC1 cells assessed as induction of cell death at 200 uM after 6 hrs by annexin V/propidium iodide staining based flow cytometric analysis relative to control; type: functional
A549 [2] = test: Induction of cell death in human A549 cells at 100 uM in presence of ryanodine inhibitor dantrolene administered 1 hr post dantrolene treatment in serum-free medium by annexin V-APC/propidium iodide staining based flow cytometric analysis; type: functional
How it was run: (§1)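 Peptide was then added at 10 or 100 μM in serum-free medium for 6 h. Cell death was read by Ann-V/PI flow cytometry and trypan blue counting. A cell death index was obtained by normalizing to each peptide's control. Mean ± SD of two experiments.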

A549 [3] = test: Induction of cell death in human A549 cells at 100 uM administered 30 mins post Q-VD-OPh treatment in serum-free medium by propidium iodide staining based flow cytometric analysis; type: functional
A549 [4] = test: Cytotoxicity against human A549 cells assessed as induction of cell death after 6 hrs by annexin V-APC/propidium iodide staining based flow cytometric analysis; type: functional; conditions: A549, 6 h, read-out: LC50 (the source's name)
How it was run: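 A549 cells kept in Advanced RPMI 1640 with 10% fetal calf serum, 2 mM L-glutamine and penicillin–streptomycin. Peptides at the indicated concentrations in this complete medium for 6 h. Cells stained with Ann-V-APC (0.1 μg/mL) and PI (0.5 μg/mL), then read by flow cytometry. Values are means ± SD of two independent experiments.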

[5] = Aggregation property of the compound in phosphate buffer; type: physicochemical
A549 [6] = test: Disruption of membrane integrity in human A549 cells assessed as increase in adenylate kinase release at 200 uM by ToxiLight bioassay; type: functional, cell-based
Serum = test: Aggregation property of the compound in human serum; type: ADME, cell-free
A549 [7] = test: Induction of cell death in human A549 cells at 100 uM in presence of PLCgamma1 inhibitor U73122 administered 1 hr post U73122 treatment in serum-free medium by annexin V-APC/propidium iodide staining based flow cytometric analysis; type: functional; how it was run: as §1
[8] = Solubility of the compound in PBS with 0.05% Tween 20 and 1% DMSO; type: physicochemical; conditions: buffer
MEC1 [9] = test: Induction of cell death in human MEC1 cells at 50 uM in presence of ryanodine inhibitor dantrolene administered 1 hr post dantrolene treatment in serum-free medium by annexin V-APC/propidium iodide staining based flow cytometric analysis; type: functional
How it was run: (§2)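 Peptide was then added at 5 or 50 μM in serum-free medium for 2 h. Cell death was read by Ann-V/PI flow cytometry and normalized to each peptide's control to give an index. Mean ± SD of at least two experiments.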

MEC1 [10] = test: Induction of cell death in human MEC1 cells at 50 uM in presence of IP3R inhibitor 2-APB administered 1 hr post 2-APB treatment in serum-free medium by annexin V-APC/propidium iodide staining based flow cytometric analysis; type: functional; how it was run: as §2
A549 [11] = test: Induction of cell death in human A549 cells at 100 uM in presence of extracellular calcium chelator BAPTA administered 30 mins post BAPTA treatment in serum-free medium by annexin V-APC/propidium iodide staining based flow cytometric analysis; type: functional
[12] = molecular target: T1, Leukocyte surface antigen CD47 (Homo sapiens, UniProt Q08722); test: Binding affinity to CD47 in biotinylated human MEC1 cell membranes by biolayer interferometry
T1 sequence (Q08722 whole entry): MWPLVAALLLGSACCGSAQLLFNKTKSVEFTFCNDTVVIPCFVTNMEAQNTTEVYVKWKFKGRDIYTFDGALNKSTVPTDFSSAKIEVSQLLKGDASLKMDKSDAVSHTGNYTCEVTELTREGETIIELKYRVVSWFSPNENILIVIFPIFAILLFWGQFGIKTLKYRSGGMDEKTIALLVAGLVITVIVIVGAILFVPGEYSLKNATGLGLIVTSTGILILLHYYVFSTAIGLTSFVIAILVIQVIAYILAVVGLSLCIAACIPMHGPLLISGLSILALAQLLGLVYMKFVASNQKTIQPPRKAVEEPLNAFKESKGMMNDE
How it was run: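 Biotinylated membrane preparations from MEC-1 cells were loaded onto SuperStreptavidin biosensors. Binding was measured by bilayer interferometry (Octet RED96) in PBS with 0.2% BSA and 1% DMSO at 30 °C. Affinities are given as apparent Kd estimates.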

[13] = molecular target: T1, Leukocyte surface antigen CD47; test: Agonist activity at CD47 in human MEC1 cells assessed as activation of PLCgamma1-induced calcium-mediated caspase-independent cell death at 200 uM after 2 hrs by microscopic method; type: cell-based
How it was run: (§3)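 MEC-1 CLL cells kept in Advanced RPMI 1640 with 10% FCS, 2 mM L-glutamine and penicillin–streptomycin. Cells were treated with peptide in complete medium for 2 h, then examined by light microscopy at 20X for morphology and cell aggregation.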

MEC1 [14] = test: Induction of cell death in human MEC1 cells at 50 uM in presence of ryanodine inhibitor dantrolene/PLCgamma1 inhibitor U73122/IP3R inhibitor 2-APB by annexin V-APC/propidium iodide staining based flow cytometric analysis; type: functional; how it was run: as §2
MEC1 [15] = test: Induction of cell aggregation in human MEC1 at 200 uM after 2 hrs by microcopic method; type: functional, cell-based; how it was run: as §3
A549 [16] = test: Induction of cell death in human A549 cells at 100 uM in presence of IP3R inhibitor 2-APB administered 1 hr post 2-APB treatment in serum-free medium by annexin V-APC/propidium iodide staining based flow cytometric analysis; type: functional; how it was run: as §1
MEC1 [17] = test: Cytotoxicity against human MEC1 cells assessed as induction of cell death after 2 hrs by annexin V/propidium iodide staining based flow cytometric analysis; type: functional; conditions: MEC1, 2 h, read-out: LC50 (the source's name)
How it was run: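 MEC-1 CLL cells (TP53-dysfunctional) maintained in Advanced RPMI 1640 with 10% fetal calf serum, 2 mM L-glutamine and penicillin–streptomycin. Peptide treatment for 2 h in complete medium. Ann-V-APC (0.1 μg/mL) and PI (0.5 μg/mL) staining, read by flow cytometry. Cell death taken as the sum of AnnV+/PI- and AnnV+/PI+ events. Mean ± SD of at least three independent experiments.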

A549 [18] = test: Induction of cell death in human A549 cells assessed as reduction in cell index at 200 uM measured every minute for first 2 hrs followed by every hour for 24 hrs by RTCA analysis; type: functional, cell-based
MEC1 [19] = test: Induction of cell death in human MEC1 cells at 50 uM in presence of extracellular calcium chelator BAPTA administered 30 mins post BAPTA treatment in serum-free medium by Annexin V-APC/propidium iodide staining based flow cytometric analysis; type: functional
[20] = Aggregation property of the compound in water; type: physicochemical; conditions: buffer
A549 [21] = test: Induction of cell death in human A549 cells at 100 uM in presence of ryanodine inhibitor dantrolene/PLCgamma1 inhibitor U73122/IP3R inhibitor 2-APB by annexin V-APC/propidium iodide staining based flow cytometric analysis; type: functional; how it was run: as §1
MEC1 [22] = test: Induction of cell death in human MEC1 cells at 50 uM in presence of PLCgamma1 inhibitor U73122 administered 1 hr post U73122 treatment in serum-free medium by annexin V-APC/propidium iodide staining based flow cytometric analysis; type: functional; how it was run: as §2
[23] = Aggregation property of the compound in pure water; type: physicochemical; conditions: buffer
MEC1 [24] = test: Induction of cell death in human MEC1 cells at 50 uM in presence of caspase inhibitor Q-VD-OPH administered 30 mins post Q-VD-OPH treatment in serum-free medium by Annexin V-APC/propidium iodide staining based flow cytometric analysis; type: functional

With `CSCC[C@@H](C(=O)N[C@@H](Cc1c[nH]c2ccccc12)C(=O)N[C@@H](CCCCN)C(=O)N[C@H](CCCCN)C(=O)O)N(C)C(=O)[C@@H](NC(=O)[C@@H](NC(=O)[C@H](Cc1ccc(O)cc1)NC(=O)[C@H](Cc1ccccc1)NC(=O)[C@H](CCCNC(=N)N)NC(=O)[C@H](N)CCCCN)C(C)C)C(C)C` the Activity (MEC1 [1]) was 11%.
For `CCCC[C@H](NC(=O)[C@@H](NC(=O)[C@@H](NC(=O)[C@H](Cc1ccc(O)cc1)NC(=O)[C@H](Cc1ccccc1)NC(=O)[C@H](CCCNC(=N)N)N(C)C(=O)[C@H](N)CCCCN)C(C)C)C(C)C)C(=O)N[C@@H](Cc1c[nH]c2ccccc12)C(=O)N[C@@H](CCCCN)C(=O)N[C@H](CCCCN)C(=O)O` (H-[dK][NMeR]FYVV[Nle]WK[dK]-OH), the Activity (A549 [2]) was “inactive”, the Activity (A549 [3]) was “inactive” and the CC50 (A549 [4]) was 200 µM. For the same compound, the Activity [5] was “Not Active”, the Activity (A549 [6]) was “Active” and the Activity (Serum) was “Not Active”. For the same compound, the Activity (A549 [7]) was “inactive”, the solubility [8] was “Soluble” and the Activity (MEC1 [9]) was “inactive”. For the same compound, the Activity (MEC1 [10]) was “inactive”, the Activity (A549 [11]) was “inactive” and the Kd [12] was 8.6 µM. For the same compound, the Activity [13] was “Active”, the Activity (MEC1 [14]) was “inactive” and the Activity (MEC1 [15]) was “inactive”. For the same compound, the Activity (A549 [16]) was “inactive”, the CC50 (MEC1 [17]) was 200 µM and the Activity (A549 [18]) was “Active”. For the same compound, the Activity (MEC1 [19]) was “inactive”, the Activity [20] was “Not Active” and the Activity (A549 [21]) was “inactive”. The Activity (MEC1 [22]) was “inactive”, the Activity (MEC1 [1]) was 59% and the Activity [23] was “Not Active”. The Activity (MEC1 [24]) was “inactive”.
In the case of `CC(C)[C@H](NC(=O)[C@H](Cc1ccc(O)cc1)NC(=O)[C@H](Cc1ccccc1)NC(=O)[C@H](CCCNC(=N)N)N(C)C(=O)[C@H](N)CCCCN)C(=O)N[C@H](C(=O)N[C@H](C(=O)N[C@@H](Cc1c[nH]c2ccccc12)C(=O)N[C@@H](CCCCN)C(=O)N[C@H](CCCCN)C(=O)O)C(C)C)C(C)C`, the Kd [12] is reported as 9.5 µM and the Activity (MEC1 [1]) is reported as 23%.
With `CSCC[C@H](NC(=O)[C@@H](NC(=O)[C@H](C(C)C)N(C)C(=O)[C@H](Cc1ccc(O)cc1)NC(=O)[C@H](Cc1ccccc1)NC(=O)[C@H](CCCNC(=N)N)NC(=O)[C@H](N)CCCCN)C(C)C)C(=O)N[C@@H](Cc1c[nH]c2ccccc12)C(=O)N[C@@H](CCCCN)C(=O)N[C@H](CCCCN)C(=O)O` the Kd [12] was 36 µM and the Activity (MEC1 [1]) was 11%.
In the case of `CC[C@H](C)[C@H](NC(=O)[C@@H](NC(=O)[C@@H](NC(=O)[C@H](Cc1ccc(O)cc1)NC(=O)[C@H](Cc1ccccc1)NC(=O)[C@H](CCCNC(=N)N)N(C)C(=O)[C@H](N)CCCCN)C(C)C)C(C)C)C(=O)N[C@@H](Cc1c[nH]c2ccccc12)C(=O)N[C@@H](CCCCN)C(=O)N[C@H](CCCCN)C(=O)O`, the Kd [12] is reported as 17 µM and the Activity (MEC1 [1]) is reported as 25%.
`CC(C)C[C@H](NC(=O)[C@@H](NC(=O)[C@@H](NC(=O)[C@H](Cc1ccc(O)cc1)NC(=O)[C@H](Cc1ccccc1)NC(=O)[C@H](CCCNC(=N)N)N(C)C(=O)[C@H](N)CCCCN)C(C)C)C(C)C)C(=O)N[C@@H](Cc1c[nH]c2ccccc12)C(=O)N[C@@H](CCCCN)C(=O)N[C@H](CCCCN)C(=O)O` (H-[dK][NMeR]FYVVLWK[dK]-OH) gave a Kd [12] of 15 µM and an Activity (MEC1 [1]) of 26%.
